High-throughput results deposited in PubChem BioAssay by several laboratories.
Hits are enriched below; roughly 2.8% of the tested compounds scored in any of these assays.
NPY2 pot ag: human NPY-Y2 potentiation or agonism, primary screen; P49146; actives 0.45% (n = 220,000); activation, % at 3.6 µM; cells expressing NPY-Y2, potentiator/agonist read-out; in the data active = activation above about 27%;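 note: cells stimulated with NPY near EC25 plus isoproterenol at EC100; 0% = vehicle plus submaximal agonist and 100% = vehicle plus saturating agonist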
NPY Y1 blocker: antagonists of human neuropeptide Y receptor Y1. actives 1% (n = 200,000). inhibition, % at 3.6 µM. HEK293-CNG Y1 cells, membrane potential fluorescence; NPY at EC95, then isoproterenol;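 active = inhibition above the campaign mean inhibition of all tested compounds plus 3 SD, cut at about 20% in these data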;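 note: 0% = DMSO wells given NPY plus isoproterenol and 100% = isoproterenol alone without NPY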
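Assay system: HEK293 cells with Y1 receptor plus CNG channel | Probe or stimulus: NPY (25 nM), isoproterenol (1 µM), Ro 20-1724 (25 µM) | Timing: Compound incubation 1 h at room temperature, readout 45 min post-stimulation | Measured by: Membrane-potential fluorescent dye readout | Benchmarks: High control isoproterenol alone, low control NPY with isoproterenol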
EP2 mod: EP2 receptor (human) modulation | P43116 | EP2-expressing cells, cAMP HTRF FRET, PGE2 co-stimulation | induction, % at 25 µM | actives 0.83% (n = 260,000);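 active = compounds whose cAMP rise, as percent of the full-agonist control response, exceeds 60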;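 note: rat C6 glioma line stably carrying human EP2 under a CMV promoter; the protocol text gives 20 µM as final concentration; 100% = response of wells given 1 µM PGE2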
Target sequence (P43116 whole entry, looked up): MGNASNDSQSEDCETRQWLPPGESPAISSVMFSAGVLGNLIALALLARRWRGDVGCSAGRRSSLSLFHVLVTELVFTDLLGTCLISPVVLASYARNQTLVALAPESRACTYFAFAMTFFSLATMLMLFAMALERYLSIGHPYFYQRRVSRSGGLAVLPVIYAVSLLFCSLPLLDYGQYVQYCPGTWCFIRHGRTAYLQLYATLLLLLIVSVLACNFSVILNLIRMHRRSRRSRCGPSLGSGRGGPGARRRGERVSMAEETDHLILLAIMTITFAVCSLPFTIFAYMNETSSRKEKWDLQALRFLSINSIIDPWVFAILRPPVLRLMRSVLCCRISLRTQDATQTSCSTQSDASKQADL
NPY-Y2 antag: antagonists of human neuropeptide Y receptor Y2. P49146. inhibition, % at 2.7 µM. NPY-Y2 expressing cells, antagonist mode. actives 0.99% (n = 140,000); in the data active = inhibition above about 17%;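 note: 0% = vehicle with agonist challenge and 100% = reference antagonist with challenge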
PGE2 EP2 inh: inhibitors of human EP2 prostaglandin E2 receptor; inhibition, % at 25 µM; P43116; actives 0.52% (n = 260,000); C6 glioma cells expressing human EP2, cAMP TR-FRET; cells stimulated with saturating PGE2;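 active = percent inhibition above 40 after rounding to a whole number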;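 note: rat C6 glioma host cells with rolipram phosphodiesterase inhibitor present; the protocol text gives 20 µM as final concentration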
NPY1 pot ag: potentiators or agonists of human neuropeptide Y receptor Y1. activation, % at 3.6 µM. actives 0.37% (n = 220,000). NPY-Y1 expressing cells, potentiator/agonist activation; in the data active = activation above about 33%, passing the limit was not always enough;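 note: cells stimulated with NPY at EC10 then isoproterenol at EC100; 0% = low agonist plus stimulus and 100% = saturating agonist plus stimulus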
Numbers without * were called inactive.

Results for O=C(Nc1ccc(F)cc1)Nc1cc(OCC(F)(F)F)cc(OCC(F)(F)F)c1 ?
NPY2 pot ag: 54*; NPY Y1 blocker: -14; EP2 mod: 2; NPY-Y2 antag: -3; PGE2 EP2 inh: 7; NPY1 pot ag: 66*

Results for Nc1nc(Nc2cccc(F)c2)nc2ccccc12 ?
NPY2 pot ag: 43*; NPY Y1 blocker: -3; EP2 mod: -34; NPY-Y2 antag: -1; PGE2 EP2 inh: 6; NPY1 pot ag: 42*

Results for Cc1cc2c(cc(C(=O)N3CCC(C(=O)N4CCCC4)CC3)n2Cc2c(F)cccc2Cl)o1 ?
NPY2 pot ag: -13; NPY Y1 blocker: 26*; EP2 mod: 14; NPY-Y2 antag: 21*; PGE2 EP2 inh: 12; NPY1 pot ag: -2

How did CCn1cc(C(c2c(C)[nH][nH]c2=O)c2c(C)[nH][nH]c2=O)c2ccccc21 do in these assays?
EP2 mod: -7; PGE2 EP2 inh: 9

How did CCOC(=O)c1c(NC(C)=O)sc2c(OCCN(CC)CC)c(Br)ccc12 do in these assays?
NPY2 pot ag: -38; NPY Y1 blocker: 10; EP2 mod: -16; PGE2 EP2 inh: 3; NPY1 pot ag: -75

How did COC(=O)[C@@H]1O[C@H](SCCN)[C@@H](O)[C@H](O)[C@H]1O do in these assays?
EP2 mod: 21; PGE2 EP2 inh: 50*

What do the screens show for `CCOc1ccc2[nH]c(=O)c(CN(Cc3ccccc3)Cc3nnnn3Cc3ccco3)cc2c1`?
EP2 mod: 27; PGE2 EP2 inh: 7

What do the screens show for `CC(C)[C@@H](Cn1nc(-c2cccs2)ccc1=O)NC(=O)Cc1n[nH]c(=O)c2ccccc12`?
EP2 mod: 4

What do the screens show for `CCOC(=O)c1cnc2ccc(OCC)cc2c1NCc1ccccc1`?
NPY2 pot ag: -67; NPY Y1 blocker: 70*; EP2 mod: 53; NPY-Y2 antag: 66*; PGE2 EP2 inh: 13; NPY1 pot ag: -199

How did CC(C)N1CCN(c2ccncc2S(=O)(=O)N2CCCCC2)CC1 do in these assays?
EP2 mod: 1; PGE2 EP2 inh: 41*

Results for N#CCCn1c2ccccc2c2nc3ccccc3nc21 ?
NPY2 pot ag: -3; NPY Y1 blocker: -5; EP2 mod: -12; NPY-Y2 antag: 1; PGE2 EP2 inh: 19; NPY1 pot ag: -10

Results for COc1cc2nncc(SCc3ccc(Cl)c(Cl)c3)c2cc1OC ?
EP2 mod: 5; PGE2 EP2 inh: 54*

How did Cc1cc(C)cc(NC(=S)NCc2ccc3c(c2)OCO3)c1 do in these assays?
NPY2 pot ag: -52; NPY Y1 blocker: 30*; NPY-Y2 antag: 14; PGE2 EP2 inh: 10; NPY1 pot ag: -78

How did CCOc1ccc(NC(=O)C(=S)NC2CCCCC2)cc1 do in these assays?
NPY2 pot ag: 4; NPY Y1 blocker: -1; EP2 mod: 11; PGE2 EP2 inh: 8; NPY1 pot ag: 15

What do the screens show for `NC(=O)c1cccn1Cc1cccc(Cl)c1`?
NPY2 pot ag: 33*; NPY Y1 blocker: -1; EP2 mod: 8; NPY-Y2 antag: 1; PGE2 EP2 inh: 6; NPY1 pot ag: 95*

What do the screens show for `COc1ccc2c(c1OC)C(=O)O[C@H]2[C@H]1c2c(cc3c(c2OC)OCO3)CCN1C`?
EP2 mod: 68*; PGE2 EP2 inh: 10

How did Cn1ccnc1C(NC(=O)Cc1cccc(O)c1)c1ccc(F)c(F)c1 (centres undefined) do in these assays?
EP2 mod: -16; PGE2 EP2 inh: 6

How did COc1ccc(CNC(=O)CSc2nnnn2C)cc1 do in these assays?
EP2 mod: 3; PGE2 EP2 inh: 10

What do the screens show for `CCc1cc2ccc(C)cc2nc1SCC(=O)Nc1c(C)cccc1C`?
EP2 mod: 24; PGE2 EP2 inh: 23

How did CC(=O)[C@]1(O)CC[C@@H]2[C@H]3C[C@@H](C)C4=CC(=O)CC[C@@]4(C)[C@@H]3[C@@H](O)C[C@]21C do in these assays?
EP2 mod: 4; PGE2 EP2 inh: 50*

Results for c1ccc(CCNc2nc(-c3ccncc3)nc3ccccc23)cc1 ?
NPY2 pot ag: 5; EP2 mod: -29; PGE2 EP2 inh: 46*; NPY1 pot ag: 13

Results for O=C(/C=C/c1ccco1)Nc1cccnc1Cl ?
NPY2 pot ag: 3; EP2 mod: -17; PGE2 EP2 inh: 12; NPY1 pot ag: 14

What do the screens show for `S=C(NCc1ccco1)N1CCN(c2ccccc2)CC1`?
EP2 mod: -86; PGE2 EP2 inh: 10

What do the screens show for `COc1ccc(-n2nnnc2SCC(=O)NNC(=O)c2ccc(Cl)cc2)cc1`?
EP2 mod: -3; PGE2 EP2 inh: 12

What do the screens show for `Cc1cccc(Nc2nc(-c3ccncc3)cs2)c1`?
NPY2 pot ag: 35*; NPY Y1 blocker: -21; EP2 mod: 11; PGE2 EP2 inh: 3; NPY1 pot ag: 47*

What do the screens show for `CCOC(=O)CSc1nc2ccc(N)cc2s1`?
NPY2 pot ag: 34*; NPY Y1 blocker: -8; EP2 mod: 12; NPY-Y2 antag: 2; PGE2 EP2 inh: 14; NPY1 pot ag: 56*

What do the screens show for `CCCn1c(SCC(=O)N2CCc3ccccc32)nnc1-c1cccnc1`?
EP2 mod: -19; PGE2 EP2 inh: 12

Results for Cn1c(N)nc2c(nc(OCc3ccccc3)n2[C@H]2O[C@H](CO)[C@@H](O)[C@@H]2O)c1=O ?
EP2 mod: 25; PGE2 EP2 inh: 57*

How did O=C(NC1CCCCC1)N(Cc1ccccc1)Cc1cc2cc3c(cc2[nH]c1=O)OCO3 do in these assays?
EP2 mod: -6; PGE2 EP2 inh: 14

Results for COc1ccccc1CN(CCCn1ccnc1)Cc1cccc(F)c1F ?
EP2 mod: -92; PGE2 EP2 inh: 6

What do the screens show for `CC(OC(=O)c1ccc2c(c1)C(=O)N(Cc1ccncc1)C2=O)C(=O)Nc1cccc(Cl)c1Cl` (centres undefined)?
NPY2 pot ag: 103*; NPY Y1 blocker: -11; EP2 mod: 1; NPY-Y2 antag: 4; PGE2 EP2 inh: 7; NPY1 pot ag: 114*

Results for CC(C)(C)c1ccc(Oc2ccc(NC(=O)c3ccco3)cn2)cc1 ?
NPY2 pot ag: 58*; EP2 mod: -24; PGE2 EP2 inh: 12; NPY1 pot ag: 54*

Results for Cc1ccc(C)c(-c2cc(-c3ccc4c(c3)OCO4)c(C#N)c(N)n2)c1 ?
EP2 mod: -52; PGE2 EP2 inh: 11
